Bioassay records (PubChem)
Tb MetRS inh: Trypanosoma brucei MetRS inhibition; purified T. brucei MetRS, ATP depletion, Kinase-Glo luminescence; inhibition, % at 11.9 µM; 0.4% of 360,000 active; AID 624268;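 active means inhibition above a per-plate cutoff of the control wells' mean inhibition plus 3 SD, cut at about 5.5% in these data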;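 further: 0% = DMSO wells median and 100% = median of wells with control inhibitor compound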
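Test system – parasite MetRS enzyme · Reagent – substrates ATP, L-methionine and bulk Escherichia coli tRNA · Doses – 11.9 µM compound single dose, 0.9% DMSO · Times – 15 min enzyme-compound preincubation, 2 h reaction, 10 min detection, 25 °C · Signal – Kinase-Glo luminescence, ATP depletion format · Controls – DMSO-only wells as low control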
PLC-gamma1 inh: inhibitors of human phospholipase C gamma1. P19174. 0.84% of 370,000 active. inhibition, % at 12.2 µM. purified PLC-gamma1, fluorogenic substrate, fluorescence. AID 720700
Target sequence (P19174 whole entry, looked up): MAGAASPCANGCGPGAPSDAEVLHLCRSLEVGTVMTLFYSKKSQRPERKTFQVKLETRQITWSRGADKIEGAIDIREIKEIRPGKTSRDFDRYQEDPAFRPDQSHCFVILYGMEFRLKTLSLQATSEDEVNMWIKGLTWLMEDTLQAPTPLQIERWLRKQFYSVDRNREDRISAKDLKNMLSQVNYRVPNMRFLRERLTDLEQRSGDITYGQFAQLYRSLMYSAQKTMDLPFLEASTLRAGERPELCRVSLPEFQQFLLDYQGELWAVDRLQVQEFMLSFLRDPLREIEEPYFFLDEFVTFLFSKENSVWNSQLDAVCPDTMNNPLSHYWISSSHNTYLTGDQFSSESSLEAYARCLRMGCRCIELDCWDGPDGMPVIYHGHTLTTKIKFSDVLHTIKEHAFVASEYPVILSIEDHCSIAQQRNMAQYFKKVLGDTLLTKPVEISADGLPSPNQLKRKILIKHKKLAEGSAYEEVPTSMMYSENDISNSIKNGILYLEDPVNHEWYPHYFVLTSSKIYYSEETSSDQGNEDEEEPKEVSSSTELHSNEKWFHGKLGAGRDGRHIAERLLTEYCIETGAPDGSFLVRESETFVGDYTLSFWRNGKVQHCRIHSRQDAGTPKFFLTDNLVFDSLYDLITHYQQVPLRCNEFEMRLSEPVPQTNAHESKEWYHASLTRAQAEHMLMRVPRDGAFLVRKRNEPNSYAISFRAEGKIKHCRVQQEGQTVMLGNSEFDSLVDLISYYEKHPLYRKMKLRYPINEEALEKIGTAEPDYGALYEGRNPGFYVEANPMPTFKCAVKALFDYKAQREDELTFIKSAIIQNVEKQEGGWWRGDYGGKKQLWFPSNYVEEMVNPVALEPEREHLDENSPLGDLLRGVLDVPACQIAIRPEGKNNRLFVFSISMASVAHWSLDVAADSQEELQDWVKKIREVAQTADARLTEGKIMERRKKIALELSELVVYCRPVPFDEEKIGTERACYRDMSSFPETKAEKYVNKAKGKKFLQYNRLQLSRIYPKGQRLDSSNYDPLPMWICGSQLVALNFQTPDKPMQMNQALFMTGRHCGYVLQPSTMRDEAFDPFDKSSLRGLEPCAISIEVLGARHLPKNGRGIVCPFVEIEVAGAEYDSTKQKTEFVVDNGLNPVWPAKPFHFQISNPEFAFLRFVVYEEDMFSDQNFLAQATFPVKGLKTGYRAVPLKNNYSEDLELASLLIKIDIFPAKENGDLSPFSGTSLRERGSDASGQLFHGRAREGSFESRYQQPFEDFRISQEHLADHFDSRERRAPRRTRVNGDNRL
HGIII-sPLA2 inh: Blocks human group III sPLA2 activity; Q9NZ20; QFRET BODIPY PC-A2 liposome hydrolysis, fluorescence; inhibition, % at 12.2 µM; 0.56% of 370,000 active; AID 743126;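 active means inhibition above mean plus 3 SD of compounds lying within the high and low control bounds, cut at about 19% in these data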;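 further: 0% = median of test compound wells and 100% = no enzyme DMSO wells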
PLC-beta3 inh: PLC-beta3 (human) inhibition, primary screen. inhibition, % at 12.2 µM. 0.18% of 370,000 active. Purified PLC-beta3, fluorogenic substrate, fluorescence; in the data active means inhibition above about 11%;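 further: 0% = median of compound wells on plate and 100% = full blocker control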
PLCg1 ctr: counter-screen for PLC-beta3 inhibitors: inhibitors of human PLC-gamma1 | shares compounds with PLC-gamma1 inh | purified PLC-gamma1, fluorogenic substrate, fluorescence | inhibition, % at 12.3 µM | 3.1% of 3,300 active | AID 743258
PLCb3 confirm: human PLC-beta3 inhibition, confirmation. shares compounds with PLC-gamma1 inh. purified PLC-beta3, fluorogenic substrate fluorescence. inhibition, % at 12.3 µM. 1% of 3,300 active. AID 743261; in the data active means inhibition above about 11%
An asterisk follows results filed as active. In the library only some 1.9% were active in any assay of this set; here they are far more common. Unless noted, no stated cut-off is given here; in the data, active means inhibition above about 9.5%; inactive means the rest.

What do the screens show for `Cc1ccc(C)c(Nc2nc3ccccc3[nH]2)c1`?
Tb MetRS inh: 1.3; PLC-gamma1 inh: -1.4; HGIII-sPLA2 inh: 11.1; PLC-beta3 inh: -7.6

How did Nc1ccc(N=Nc2ccccc2)c2ccccc12 do in these assays?
Tb MetRS inh: -0.6; PLC-gamma1 inh: 4.5; HGIII-sPLA2 inh: 6.5; PLC-beta3 inh: -2.9

What do the screens show for `COCCCNC(=O)C[C@H]1C[C@@]2(C(=O)OC)C(=C[C@H](COCc3ccccc3)O[C@@H]2C)N(Cc2ccccc2)C1=O`?
PLC-gamma1 inh: 2.9; HGIII-sPLA2 inh: 0.5; PLC-beta3 inh: 5.9

What do the screens show for `COc1ccccc1NS(=O)(=O)c1cc(NC(=O)C(C)C)ccc1N1CCCCC1`?
Tb MetRS inh: 0.0; PLC-gamma1 inh: 1.8; HGIII-sPLA2 inh: -27.1; PLC-beta3 inh: 0.4

Results for C[C@H]1[C@H](N)CC[C@@]23CCCN2C(=O)CCC[C@@H]13 ?
PLC-gamma1 inh: 0.1; HGIII-sPLA2 inh: 1.6; PLC-beta3 inh: 0.7

What do the screens show for `CN/N=C(\Cc1nc2ccccc2[nH]1)c1ccc([N+](=O)[O-])cc1`?
Tb MetRS inh: 3.6; PLC-gamma1 inh: -11.2; HGIII-sPLA2 inh: -0.5; PLC-beta3 inh: -16.3

What do the screens show for `O=C(Nc1ccc(Cl)c(Cl)c1)N1CCCCCC1`?
Tb MetRS inh: -0.2; PLC-gamma1 inh: -0.4; HGIII-sPLA2 inh: 7.6; PLC-beta3 inh: -6.7

What do the screens show for `CCOC(=O)/C(C#N)=C1/C=CN(C)C=N1`?
Tb MetRS inh: 0.1; PLC-gamma1 inh: 10.2*; HGIII-sPLA2 inh: -0.2; PLC-beta3 inh: 7.9; PLCg1 ctr: 13.7*; PLCb3 confirm: 8.6

How did O=C(CN1C2=NCCCN2c2ccccc21)c1ccc([N+](=O)[O-])cc1 do in these assays?
Tb MetRS inh: 0.2; PLC-gamma1 inh: 9.6*; HGIII-sPLA2 inh: -16.0; PLC-beta3 inh: 7.8; PLCg1 ctr: -5.2; PLCb3 confirm: -1.8

How did Cc1nn(CCC(=O)NNC(=O)Nc2ccc(Cl)cc2)c(C)c1[N+](=O)[O-] do in these assays?
PLC-gamma1 inh: 4.5; HGIII-sPLA2 inh: 1.6; PLC-beta3 inh: -0.4

Results for O=C(O)CCC(=O)Nc1ccc(Br)cn1 ?
Tb MetRS inh: 0.4; PLC-gamma1 inh: 10.2*; HGIII-sPLA2 inh: 5.4; PLC-beta3 inh: 2.9; PLCg1 ctr: -4.2; PLCb3 confirm: -11.7

How did Oc1ccc(C[C@@H]2CNCCN2CCCCC2CCCCC2)cc1 do in these assays?
Tb MetRS inh: -0.1; PLC-gamma1 inh: 9.2; HGIII-sPLA2 inh: 1.9; PLC-beta3 inh: 14.2*; PLCg1 ctr: 2.8; PLCb3 confirm: 2.5

Results for COc1ccc(C(C[N+](=O)[O-])c2c(C)[nH]n(-c3ccccc3)c2=O)cc1 (stereo not given) ?
Tb MetRS inh: -0.5; PLC-gamma1 inh: 10.2*; HGIII-sPLA2 inh: 11.1; PLC-beta3 inh: -0.6; PLCg1 ctr: 2.9; PLCb3 confirm: 5.6

Results for COCCCNC(=S)Nc1c(C)cc(C)cc1C ?
Tb MetRS inh: -0.6; PLC-gamma1 inh: 13.3*; HGIII-sPLA2 inh: 11.6; PLC-beta3 inh: 6.0; PLCg1 ctr: -4.6; PLCb3 confirm: -3.8

Results for CCC1C(=O)N(C)CCc2ccccc21 (stereo not given) ?
Tb MetRS inh: -1.7; PLC-gamma1 inh: 12.0*; HGIII-sPLA2 inh: 2.3; PLC-beta3 inh: 4.3; PLCg1 ctr: 4.9; PLCb3 confirm: -1.9

How did c1ccc(Cc2c[nH]c3ccccc23)cc1 do in these assays?
Tb MetRS inh: -0.4; PLC-gamma1 inh: -1.1; HGIII-sPLA2 inh: -74.9; PLC-beta3 inh: -2.4

How did COc1ccc(-n2c(COc3ccc(Cl)cc3)nnc2SCC(=O)Nc2ccc(Oc3ccccc3)cc2)cc1 do in these assays?
PLC-gamma1 inh: -1.0; HGIII-sPLA2 inh: -3.9; PLC-beta3 inh: -1.5

How did Cc1ccccc1CS(=O)(=O)Cc1ccc(C(=O)Nc2cccc(C)c2C)o1 do in these assays?
PLC-gamma1 inh: 1.4; HGIII-sPLA2 inh: -11.4; PLC-beta3 inh: 4.9

Results for CCC(O)(c1ccc(NC(=O)OC(C)(C)C)cc1)c1cc(OC)cc(OC)c1 (stereo not given) ?
PLC-gamma1 inh: 0.7; HGIII-sPLA2 inh: -28.6; PLC-beta3 inh: 1.1

What do the screens show for `COc1ccc(NC(=S)NNC(=O)c2ccccc2OC(F)F)cc1`?
Tb MetRS inh: -0.5; PLC-gamma1 inh: -4.0; HGIII-sPLA2 inh: 18.3; PLC-beta3 inh: -8.2

How did O=C(O)C1CCCCC1C(=O)Nc1cc(C(F)(F)F)ccc1Cl (stereo not given) do in these assays?
Tb MetRS inh: 0.2; PLC-gamma1 inh: 10.0*; HGIII-sPLA2 inh: 5.7; PLC-beta3 inh: -3.5; PLCg1 ctr: -2.9; PLCb3 confirm: -6.4

Results for CN1CCN(c2nc3c(c(=O)[nH]c(=O)n3C)n2CC(N)=O)CC1 ?
Tb MetRS inh: 0.1; PLC-gamma1 inh: 13.5*; HGIII-sPLA2 inh: 4.8; PLC-beta3 inh: 8.2; PLCg1 ctr: -5.0; PLCb3 confirm: -1.7

Results for Cc1ccc(C(=O)C2C(c3ccc(-c4ccccc4[N+](=O)[O-])o3)NC(=O)NC2(O)C(F)(F)F)cc1 (stereo not given) ?
Tb MetRS inh: 0.1; PLC-gamma1 inh: -2.6; HGIII-sPLA2 inh: -15.5; PLC-beta3 inh: -2.0

What do the screens show for `CCN1CCN(S(=O)(=O)c2cccc3nsnc23)CC1`?
Tb MetRS inh: -1.3; PLC-gamma1 inh: 4.9; HGIII-sPLA2 inh: -0.1; PLC-beta3 inh: 13.1*; PLCg1 ctr: -2.5; PLCb3 confirm: 2.0

How did O=C(c1cccc(S(=O)(=O)N2CCCC2)c1)N1CCCc2ccccc21 do in these assays?
Tb MetRS inh: -0.2; PLC-gamma1 inh: 2.6; HGIII-sPLA2 inh: -0.2; PLC-beta3 inh: 1.9

What do the screens show for `CCOC(=O)[C@]12CCCC3=C1N(CCC3)C(=O)[C@@H](CC(=O)N1CCCC1)C2`?
PLC-gamma1 inh: 0.4; HGIII-sPLA2 inh: 4.4; PLC-beta3 inh: -1.8

What do the screens show for `Cc1cccc(-n2ncc3c(N)ncnc32)c1`?
Tb MetRS inh: -0.8; PLC-gamma1 inh: 10.3*; HGIII-sPLA2 inh: 13.4; PLC-beta3 inh: 12.4*; PLCg1 ctr: -3.2; PLCb3 confirm: -0.5

What do the screens show for `CN(Cc1ccccc1F)C(=O)Cn1c(-c2cncs2)nc2ccccc21`?
PLC-gamma1 inh: -1.2; HGIII-sPLA2 inh: -1.5; PLC-beta3 inh: 1.1

How did O=C(CCN1CCN(c2ccccc2F)CC1)Nc1ccccc1F do in these assays?
Tb MetRS inh: -1.2; PLC-gamma1 inh: 10.9*; HGIII-sPLA2 inh: 10.4; PLC-beta3 inh: 5.7; PLCg1 ctr: -2.9; PLCb3 confirm: -0.7

Results for CCCn1c(=O)c(F)cn(Cc2ccc(OC)c([N+](=O)[O-])c2)c1=O ?
Tb MetRS inh: -0.6; PLC-gamma1 inh: 3.9; HGIII-sPLA2 inh: 1.3; PLC-beta3 inh: 12.1*; PLCg1 ctr: -5.1; PLCb3 confirm: -0.3

How did O=C(COC(=O)c1n[nH]c2ccccc12)Nc1ccc(S(=O)(=O)N2CCCC2)cc1 do in these assays?
Tb MetRS inh: -0.4; PLC-gamma1 inh: 10.5*; HGIII-sPLA2 inh: -28.8; PLC-beta3 inh: 5.2; PLCg1 ctr: 2.4; PLCb3 confirm: -0.8
